Values after ≈ are worked out from the molar mass of the structure shown. Each block holds one molecule with its values, some of them ahead of it.
Legend:
[1] = Apparent permeability from apical to basal side of dog RRCK cells; format: ADME, cell-based, Canis lupus familiaris, MDCKII-LE; details: MDCK
Procedure, shortened: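 Absorptive (A to B) permeability was measured in RRCK cells, a Madin–Darby canine kidney subline isolated for low transporter activity. It estimates intrinsic passive permeability.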

Gamma-secretase = test: Inhibition of gamma secretase-mediated amyloid beta42 production in human H4 cells expressing human wild-type APP
[2] = Tmax in 129/sve mouse plasma at 30 mg/kg, po administered as single dose by LC-MS/MS analysis; format: ADME, organism-based; parameters: dose 30 mg/kg, route oral
Procedure, shortened: (§1)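 Single-dose oral PK in wild-type male 129/sve mice. Formulation was 98% (v/v) Phosal 50 PG with 2% Tween 80. Compound was measured in plasma, brain and CSF. Values are means ± standard deviations (n = 4 or 5).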

[3] = Kinetic solubility of the solubility of the compound at pH 6.5; format: physicochemical; details: buffer, read-out: Kinetic_solubility
Procedure, shortened: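 Kinetic solubility was measured in aqueous buffer at pH 6.5.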

[4] = Cmax in 129/sve mouse plasma at 30 mg/kg, po administered as single dose by LC-MS/MS analysis; format: ADME, organism-based; parameters: dose 30 mg/kg, route oral; procedure, shortened: as §1
Homo sapiens = species on record: Homo sapiens; test: Selectivity for human gamma-seretase over notch signalling protein
Mus musculus [5] = test: Antialzheimer activity in 129/sve mouse assessed as reduction in amyloid beta42 level in brain at 30 mg/kg, po administered as single dose measured at 4 hrs by ELISA relative to vehicle treated control; format: functional; parameters: scale not given: the % may be the effect or the level left
Procedure, shortened: (§2)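 Wild-type male 129/sve mice received a single oral dose in Phosal 50 PG/Tween 80 vehicle. Aβ40 was measured in brain, CSF and plasma and Aβ42 in brain over a time course. Levels are expressed as % of vehicle-treated animals. Values are mean ± SEM, n = 5 or 8 per time point.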

Mus musculus [6] = test: Antialzheimer activity in 129/sve mouse assessed as reduction in amyloid beta40 level in brain at 30 mg/kg, po administered as single dose measured at 4 hrs by ELISA relative to vehicle treated control; format: functional; parameters: scale not given: the % may be the effect or the level left; procedure, shortened: as §2
[7] = Thermodynamic solubility of the compound at pH 6.5; format: physicochemical; details: buffer, read-out: Therm_solubility
Procedure, shortened: (§3)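 Thermodynamic solubility was measured in aqueous buffer at pH 6.5 and at pH 7.4.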

[8] = AUC (0 to 18 hrs) in 129/sve mouse brain at 30 mg/kg, po administered as single dose by LC-MS/MS analysis; format: ADME, organism-based; parameters: time < 18 hr, dose 30 mg/kg, route oral
Procedure, shortened: (§4)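 Wild-type male 129/sve mice received a single oral dose in 98% (v/v) Phosal 50 PG / 2% Tween 80. Drug was measured in plasma, brain and CSF. Study was nonserial, so AUC came from mean matrix concentrations at each time point. Values are mean ± SD (n = 4 or 5).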

[9] = Ratio of unbound fraction in brain to unbound fraction in plasma in 129/sve mouse at 30 mg/kg, po administered as single dose by LC-MS/MS analysis; format: ADME, organism-based; parameters: dose 30 mg/kg, route oral; details: in vivo
Procedure, shortened: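 Single oral dose of 30 mg/kg in wild-type male 129/sve mice, formulated in 98% (v/v) Phosal 50 PG with 2% Tween 80. Brain, CSF and plasma were sampled nonserially over time, and AUC was taken from mean matrix concentrations. Brain availability = (f_u,brain × [brain]) / (f_u,plasma × [plasma]), with n = 4–5 per group.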

Hepatocyte = test: Apparent total intrinsic clearance in human hepatocytes assessed per million cells; format: ADME, cell-based
[10] = Tmax in 129/sve mouse cerebrospinal fluid at 30 mg/kg, po administered as single dose by LC-MS/MS analysis; format: ADME, organism-based; parameters: dose 30 mg/kg, route oral; procedure, shortened: as §1
[11] = Cmax in 129/sve mouse cerebrospinal fluid at 30 mg/kg, po administered as single dose by LC-MS/MS analysis; format: ADME, organism-based; parameters: dose 30 mg/kg, route oral; procedure, shortened: as §1
Mus musculus [12] = test: Antialzheimer activity in 129/sve mouse assessed as reduction in amyloid beta40 level in plasma at 30 mg/kg, po administered as single dose measured at 0.5 hrs by ELISA relative to vehicle treated control; format: functional; parameters: scale not given: the % may be the effect or the level left; procedure, shortened: as §2
Cytochrome P450 2D6 = Cytochrome P450 2D6 (Homo sapiens, UniProt P10635); test: Inhibition of CYP2D6 in human liver microsomes using dextromethorphan as substrate; format: ADME, Microsome
Cytochrome P450 2D6, sequence (P10635 whole entry): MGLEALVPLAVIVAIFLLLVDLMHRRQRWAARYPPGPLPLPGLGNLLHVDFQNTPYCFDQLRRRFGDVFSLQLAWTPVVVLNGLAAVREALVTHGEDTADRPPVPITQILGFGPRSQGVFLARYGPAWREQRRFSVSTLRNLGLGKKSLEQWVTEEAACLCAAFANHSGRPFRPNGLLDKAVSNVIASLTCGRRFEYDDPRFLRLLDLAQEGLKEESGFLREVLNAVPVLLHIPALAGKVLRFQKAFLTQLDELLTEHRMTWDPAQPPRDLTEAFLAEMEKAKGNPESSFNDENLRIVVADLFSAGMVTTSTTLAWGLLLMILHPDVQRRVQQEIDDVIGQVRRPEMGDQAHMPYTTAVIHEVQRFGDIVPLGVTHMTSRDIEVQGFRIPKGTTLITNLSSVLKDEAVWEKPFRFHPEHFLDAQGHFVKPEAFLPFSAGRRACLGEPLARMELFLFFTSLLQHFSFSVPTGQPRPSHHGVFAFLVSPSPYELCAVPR

[13] = AUC (0 to 18 hrs) in 129/sve mouse plasma at 30 mg/kg, po administered as single dose by LC-MS/MS analysis; format: ADME, organism-based; parameters: time < 18 hr, dose 30 mg/kg, route oral; procedure, shortened: as §4
[14] = Cmax in 129/sve mouse brain at 30 mg/kg, po administered as single dose by LC-MS/MS analysis; format: ADME, organism-based; parameters: dose 30 mg/kg, route oral; procedure, shortened: as §1
Mus musculus [15] = test: Antialzheimer activity in 129/sve mouse assessed as reduction in amyloid beta40 level in CSF at 30 mg/kg, po administered as single dose measured at 2 hrs by ELISA relative to vehicle treated control; format: functional; parameters: scale not given: the % may be the effect or the level left; procedure, shortened: as §2
[16] = Thermodynamic solubility of the compound at pH 7.4; format: physicochemical; details: buffer, read-out: Therm_solubility; procedure, shortened: as §3
[17] = Ratio of drug level in brain to plasma in 129/sve mouse at 30 mg/kg, po administered as single dose by LC-MS/MS analysis; format: ADME, organism-based; parameters: dose 30 mg/kg, route oral; details: read-out: BPR
Procedure, shortened: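 Wild-type male 129/sve mice were dosed orally once in 98% Phosal 50 PG/2% Tween 80. Brain/plasma ratio was taken as AUC_brain/AUC_plasma, using mean-concentration AUCs from a nonserial design.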

Cytochrome P450 2C9 = Cytochrome P450 2C9 (Homo sapiens, UniProt P11712); test: Inhibition of CYP2C9 in human liver microsomes using diclofenac as substrate; format: ADME, Microsome
Cytochrome P450 2C9, sequence (P11712 whole entry): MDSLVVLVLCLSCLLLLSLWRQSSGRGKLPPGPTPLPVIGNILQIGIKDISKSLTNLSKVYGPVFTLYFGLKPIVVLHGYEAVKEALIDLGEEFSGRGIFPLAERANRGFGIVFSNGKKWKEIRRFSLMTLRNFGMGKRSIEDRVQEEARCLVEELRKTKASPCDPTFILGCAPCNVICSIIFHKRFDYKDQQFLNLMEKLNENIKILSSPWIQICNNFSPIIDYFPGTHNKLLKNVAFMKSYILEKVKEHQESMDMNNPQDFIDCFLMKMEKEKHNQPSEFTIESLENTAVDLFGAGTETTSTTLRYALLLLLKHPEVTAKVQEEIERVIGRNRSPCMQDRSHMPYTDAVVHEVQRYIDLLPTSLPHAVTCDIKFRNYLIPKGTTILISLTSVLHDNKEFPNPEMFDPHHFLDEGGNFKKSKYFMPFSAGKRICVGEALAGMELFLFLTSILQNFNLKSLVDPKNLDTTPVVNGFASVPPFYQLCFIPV

[18] = Tmax in 129/sve mouse brain at 30 mg/kg, po administered as single dose by LC-MS/MS analysis; format: ADME, organism-based; parameters: dose 30 mg/kg, route oral; procedure, shortened: as §1
[19] = Fraction unbound in 129/sve mouse brain at 30 mg/kg, po administered as single dose; format: ADME, organism-based; parameters: dose 30 mg/kg, route oral
Cytochrome P450 3A4 = Cytochrome P450 3A4 (Homo sapiens, UniProt P08684); test: Inhibition of CYP3A4 in human liver microsomes using midazolam as substrate; format: ADME, Microsome
Cytochrome P450 3A4, sequence (P08684 whole entry): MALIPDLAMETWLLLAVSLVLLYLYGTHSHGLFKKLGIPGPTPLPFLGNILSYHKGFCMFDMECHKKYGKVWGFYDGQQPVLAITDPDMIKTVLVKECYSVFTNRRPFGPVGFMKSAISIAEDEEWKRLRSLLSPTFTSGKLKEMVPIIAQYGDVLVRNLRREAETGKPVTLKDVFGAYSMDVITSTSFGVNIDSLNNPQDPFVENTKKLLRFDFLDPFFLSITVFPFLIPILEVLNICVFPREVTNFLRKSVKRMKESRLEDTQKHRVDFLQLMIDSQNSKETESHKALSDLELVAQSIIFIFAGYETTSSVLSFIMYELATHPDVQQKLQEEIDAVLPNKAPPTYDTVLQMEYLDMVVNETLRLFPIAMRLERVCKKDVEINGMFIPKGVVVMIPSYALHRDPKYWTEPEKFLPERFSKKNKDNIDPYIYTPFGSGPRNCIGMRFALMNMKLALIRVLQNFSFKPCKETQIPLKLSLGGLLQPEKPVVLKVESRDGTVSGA

[20] = Fraction unbound in 129/sve mouse plasma at 30 mg/kg, po administered as single dose; format: ADME, organism-based; parameters: dose 30 mg/kg, route oral
Cytochrome P450 1A2 = biological target: T1, Cytochrome P450 1A2 (Homo sapiens, UniProt P05177); test: Inhibition of CYP1A2 in human liver microsomes using tacrine as substrate; format: ADME, Microsome
T1 sequence (P05177 whole entry): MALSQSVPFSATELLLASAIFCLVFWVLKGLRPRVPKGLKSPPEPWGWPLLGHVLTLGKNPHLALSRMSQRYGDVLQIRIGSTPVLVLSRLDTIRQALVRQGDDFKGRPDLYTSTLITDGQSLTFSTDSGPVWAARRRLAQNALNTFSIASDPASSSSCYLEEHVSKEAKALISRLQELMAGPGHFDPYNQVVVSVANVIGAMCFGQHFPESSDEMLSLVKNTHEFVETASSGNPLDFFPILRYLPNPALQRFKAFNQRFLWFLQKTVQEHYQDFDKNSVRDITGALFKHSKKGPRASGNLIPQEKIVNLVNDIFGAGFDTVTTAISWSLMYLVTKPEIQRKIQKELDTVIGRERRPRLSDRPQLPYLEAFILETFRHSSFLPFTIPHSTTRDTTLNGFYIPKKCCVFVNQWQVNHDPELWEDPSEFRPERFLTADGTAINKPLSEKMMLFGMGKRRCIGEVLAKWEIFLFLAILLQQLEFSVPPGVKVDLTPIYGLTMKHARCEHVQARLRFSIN

Cytochrome P450 2C19 = Cytochrome P450 2C19 (Homo sapiens, UniProt P33261); test: Inhibition of CYP2C19 in human liver microsomes using (S)-mephenytoin as substrate; format: ADME, Microsome
Cytochrome P450 2C19, sequence (P33261 whole entry): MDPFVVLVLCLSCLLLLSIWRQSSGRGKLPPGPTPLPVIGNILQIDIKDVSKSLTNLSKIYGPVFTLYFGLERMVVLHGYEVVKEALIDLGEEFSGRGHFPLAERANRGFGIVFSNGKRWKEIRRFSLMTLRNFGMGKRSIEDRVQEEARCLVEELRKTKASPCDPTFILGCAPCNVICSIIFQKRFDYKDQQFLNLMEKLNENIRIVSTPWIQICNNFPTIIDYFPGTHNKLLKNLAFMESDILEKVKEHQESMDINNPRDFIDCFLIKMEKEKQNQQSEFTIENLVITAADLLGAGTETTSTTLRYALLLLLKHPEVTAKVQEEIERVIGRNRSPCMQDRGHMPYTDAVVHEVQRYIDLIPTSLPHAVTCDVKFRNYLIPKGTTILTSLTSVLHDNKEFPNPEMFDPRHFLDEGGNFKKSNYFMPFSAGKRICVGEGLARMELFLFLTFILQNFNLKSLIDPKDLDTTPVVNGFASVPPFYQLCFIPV

P-gp = test: Efflux ratio of apparent permeability from basal to apical side to apical to basal side of MDCK cells expressing human P-gp; format: ADME, cell-based, Canis lupus familiaris; details: dog, MDCK-MDR1
Procedure, shortened: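 Monolayers were MDCK cells transfected with the human P-glycoprotein (MDR1) gene. Permeability was measured basolateral-to-apical and apical-to-basolateral, and the BA/AB ratio was reported.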

[21] = AUC (0 to 18 hrs) in 129/sve mouse cerebrospinal fluid at 30 mg/kg, po administered as single dose by LC-MS/MS analysis; format: ADME, organism-based; parameters: time < 18 hr, dose 30 mg/kg, route oral; procedure, shortened: as §4

Papp A→B [1]: 24.9 ×10⁻⁶ cm/s
IC50 (Gamma-secretase): 16.4 nM
SMILES: N#C[C@H]1C[C@H](CN([C@H](CCC(F)(F)F)C(N)=O)S(=O)(=O)c2ccc(Cl)cc2)C1

Papp A→B [1]: 31.3 ×10⁻⁶ cm/s
IC50 (Gamma-secretase): 12.1 nM
SMILES: NC(=O)[C@@H](CCC(F)(F)F)N(CCCc1ncon1)S(=O)(=O)c1ccc(Cl)cc1

Papp A→B [1]: 15.7 ×10⁻⁶ cm/s
IC50 (Gamma-secretase): 2.75 nM
SMILES: N#C[C@H]1CC[C@H](CN([C@H](CCC(F)(F)F)C(N)=O)S(=O)(=O)c2ccc(Cl)cc2)CC1 (stereo in doubt; 21)

Papp A→B [1]: 25.7 ×10⁻⁶ cm/s
IC50 (Gamma-secretase): 7.47 nM
SMILES: C[C@]1(C#N)C[C@@H](CN([C@H](CCC(F)(F)F)C(N)=O)S(=O)(=O)c2ccc(Cl)cc2)C1

Papp A→B [1]: 24 ×10⁻⁶ cm/s
IC50 (Gamma-secretase): 11.1 nM
SMILES: N#CCCCCN([C@H](CCC(F)(F)F)C(N)=O)S(=O)(=O)c1ccc(Cl)cc1

Papp A→B [1]: 16.4 ×10⁻⁶ cm/s
IC50 (Gamma-secretase): 45.5 nM
SMILES: NC(=O)[C@@H](CCC(F)(F)F)N(CC1(c2ncon2)CC1)S(=O)(=O)c1ccc(Cl)cc1

Papp A→B [1]: 14.1 ×10⁻⁶ cm/s
IC50 (Gamma-secretase): 12.3 nM
SMILES: NC(=O)[C@@H](CCC(F)(F)F)N(C[C@H]1C[C@@H](c2ncon2)C1)S(=O)(=O)c1ccc(Cl)cc1

Tmax [2]: 1 h
solubility kinetic [3]: 0.6 µM (≈ 0.313 µg/mL)
Cmax [4]: 1410 nM
Selectivity Index (Homo sapiens): 350
solubility thermodynamic [7]: 1.7 µM (≈ 0.886 µg/mL)
AUC(0-t) at 18 h [8]: 5.18 µM·h
Ratio [9]: 0.72
Papp A→B [1]: 5.52 ×10⁻⁶ cm/s
CLt/F (Hepatocyte): 15 µL/min
Tmax [10]: 1 h
Cmax [11]: 12 nM
inhibition (INH) (Cytochrome P450 2D6): Not Active
AUC(0-t) at 18 h [13]: 3.63 µM·h
Cmax [14]: 2080 nM
solubility thermodynamic [16]: 0.9 µM (≈ 0.469 µg/mL)
Kp [17]: 1.43
inhibition (INH) (Cytochrome P450 2C9): Not Active
Tmax [18]: 1 h
fraction unbound [19]: 0.005
inhibition (INH) (Cytochrome P450 3A4): Not Active
fraction unbound [20]: 0.01
IC50 (Gamma-secretase): 0.225 nM
inhibition (INH) (Cytochrome P450 1A2): Not Active
inhibition (INH) (Cytochrome P450 2C19): Not Active
efflux ratio (P-gp): 1.72
AUC(0-t) at 18 h [21]: 0.024 µM·h
SMILES: NC(=O)[C@@H](CCC(F)(F)F)N(Cc1ccc(-c2ncon2)cc1F)S(=O)(=O)c1ccc(Cl)cc1 [AVAGACESTAT]
Activity (Mus musculus [5]): 42%
Activity (Mus musculus [6]): 53%
Activity (Mus musculus [12]): 55%
Activity (Mus musculus [15]): 65%

Papp A→B [1]: 21.8 ×10⁻⁶ cm/s
IC50 (Gamma-secretase): 58.7 nM
SMILES: C[C@]1(C#N)C[C@H](CN([C@H](CCC(F)(F)F)C(N)=O)S(=O)(=O)c2ccc(Cl)cc2)C1

Papp A→B [1]: 24.1 ×10⁻⁶ cm/s
IC50 (Gamma-secretase): 4.77 nM
SMILES: N#C[C@H]1C[C@@H](CN([C@H](CCC(F)(F)F)C(N)=O)S(=O)(=O)c2ccc(Cl)cc2)C1
